Measured values taken from ChEMBL document CHEMBL1671834, “Novel 3-aryl indoles as progesterone receptor antagonists for uterine fibroids” (ACS Med Chem Lett, 2011).

Key:
[1] = biological target: T1, Progesterone receptor (Homo sapiens, UniProt P06401); assay: Antagonist activity at human progesterone receptor expressed in HEK293 cells assessed as inhibition of […]-induced transcriptional activity by GRE-driven luciferase reporter gene assay; type: functional, cell-based
T1 sequence (P06401 whole entry): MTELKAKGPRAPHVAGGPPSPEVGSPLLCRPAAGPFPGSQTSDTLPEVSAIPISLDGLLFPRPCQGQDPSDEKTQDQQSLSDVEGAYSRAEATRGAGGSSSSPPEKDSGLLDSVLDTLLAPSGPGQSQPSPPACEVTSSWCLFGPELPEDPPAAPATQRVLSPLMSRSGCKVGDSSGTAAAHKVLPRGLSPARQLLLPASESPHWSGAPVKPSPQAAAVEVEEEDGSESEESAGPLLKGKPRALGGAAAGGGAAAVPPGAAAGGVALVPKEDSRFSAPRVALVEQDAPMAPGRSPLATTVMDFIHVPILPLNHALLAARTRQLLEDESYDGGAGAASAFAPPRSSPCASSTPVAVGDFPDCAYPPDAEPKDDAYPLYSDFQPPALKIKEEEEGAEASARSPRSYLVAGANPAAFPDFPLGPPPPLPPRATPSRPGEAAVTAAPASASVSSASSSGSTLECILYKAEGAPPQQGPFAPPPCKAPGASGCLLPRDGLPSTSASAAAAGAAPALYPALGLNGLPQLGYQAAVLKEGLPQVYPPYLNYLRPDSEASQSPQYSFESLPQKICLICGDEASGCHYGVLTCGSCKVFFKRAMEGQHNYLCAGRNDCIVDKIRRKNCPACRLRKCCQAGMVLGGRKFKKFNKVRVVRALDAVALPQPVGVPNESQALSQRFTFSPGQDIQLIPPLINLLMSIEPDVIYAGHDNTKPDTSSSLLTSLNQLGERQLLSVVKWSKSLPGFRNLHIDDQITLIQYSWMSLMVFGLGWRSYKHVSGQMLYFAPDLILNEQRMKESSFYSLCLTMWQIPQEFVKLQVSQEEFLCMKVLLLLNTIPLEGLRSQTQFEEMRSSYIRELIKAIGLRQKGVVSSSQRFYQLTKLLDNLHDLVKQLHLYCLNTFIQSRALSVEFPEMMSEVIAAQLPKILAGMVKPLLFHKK
How it was run: (§1)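 Transcription assay in HEK293 cells cotransfected with full-length human receptor. Values are geometric means of at least duplicate determinations.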

[2] = biological target: T2, Glucocorticoid receptor (Homo sapiens, UniProt P04150); assay: Displacement of [3H]methyltrienolone from human glucocorticoid receptor expressed in HEK293 cells; type: cell-based
T2 sequence (P04150 whole entry): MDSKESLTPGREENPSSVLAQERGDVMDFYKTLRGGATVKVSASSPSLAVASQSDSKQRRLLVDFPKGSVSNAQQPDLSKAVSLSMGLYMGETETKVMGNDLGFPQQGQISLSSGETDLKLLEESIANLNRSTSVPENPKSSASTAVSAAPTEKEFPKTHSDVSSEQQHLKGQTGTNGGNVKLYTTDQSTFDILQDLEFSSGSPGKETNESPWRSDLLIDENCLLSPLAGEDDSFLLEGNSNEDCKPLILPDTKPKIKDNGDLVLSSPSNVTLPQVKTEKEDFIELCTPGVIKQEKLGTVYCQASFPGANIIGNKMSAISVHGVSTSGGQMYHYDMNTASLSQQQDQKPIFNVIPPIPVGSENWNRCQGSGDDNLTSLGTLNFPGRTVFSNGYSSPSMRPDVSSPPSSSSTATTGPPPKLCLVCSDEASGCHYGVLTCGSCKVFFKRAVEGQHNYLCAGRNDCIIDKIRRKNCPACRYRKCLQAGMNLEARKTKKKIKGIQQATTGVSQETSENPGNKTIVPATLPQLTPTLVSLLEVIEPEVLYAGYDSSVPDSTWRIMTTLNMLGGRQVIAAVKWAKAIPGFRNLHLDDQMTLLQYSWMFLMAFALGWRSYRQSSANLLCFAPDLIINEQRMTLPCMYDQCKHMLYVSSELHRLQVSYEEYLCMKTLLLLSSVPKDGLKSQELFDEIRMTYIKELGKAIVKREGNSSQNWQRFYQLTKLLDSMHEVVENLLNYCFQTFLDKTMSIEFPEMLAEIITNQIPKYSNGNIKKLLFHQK

[3] = biological target: T3, Progesterone receptor (Homo sapiens) (UniProt P06401); assay: Antagonist activity at human progesterone receptor expressed in HEK293 cells assessed as inhibition of […]-induced transcriptional activity by GRE-driven luciferase reporter gene assay relative to untreated control; type: functional, cell-based; parameters: concentration or dose not given beside the values; details: concentration not given here; how it was run: as §1
T3 sequence (whole entry): T1 sequence (P06401 whole entry)

[4] = biological target: T4, Androgen receptor (Homo sapiens, UniProt P10275); assay: Displacement of [3H]methyltrienolone from human androgen receptor expressed in HEK293 cells; type: cell-based
T4 sequence (P10275 whole entry): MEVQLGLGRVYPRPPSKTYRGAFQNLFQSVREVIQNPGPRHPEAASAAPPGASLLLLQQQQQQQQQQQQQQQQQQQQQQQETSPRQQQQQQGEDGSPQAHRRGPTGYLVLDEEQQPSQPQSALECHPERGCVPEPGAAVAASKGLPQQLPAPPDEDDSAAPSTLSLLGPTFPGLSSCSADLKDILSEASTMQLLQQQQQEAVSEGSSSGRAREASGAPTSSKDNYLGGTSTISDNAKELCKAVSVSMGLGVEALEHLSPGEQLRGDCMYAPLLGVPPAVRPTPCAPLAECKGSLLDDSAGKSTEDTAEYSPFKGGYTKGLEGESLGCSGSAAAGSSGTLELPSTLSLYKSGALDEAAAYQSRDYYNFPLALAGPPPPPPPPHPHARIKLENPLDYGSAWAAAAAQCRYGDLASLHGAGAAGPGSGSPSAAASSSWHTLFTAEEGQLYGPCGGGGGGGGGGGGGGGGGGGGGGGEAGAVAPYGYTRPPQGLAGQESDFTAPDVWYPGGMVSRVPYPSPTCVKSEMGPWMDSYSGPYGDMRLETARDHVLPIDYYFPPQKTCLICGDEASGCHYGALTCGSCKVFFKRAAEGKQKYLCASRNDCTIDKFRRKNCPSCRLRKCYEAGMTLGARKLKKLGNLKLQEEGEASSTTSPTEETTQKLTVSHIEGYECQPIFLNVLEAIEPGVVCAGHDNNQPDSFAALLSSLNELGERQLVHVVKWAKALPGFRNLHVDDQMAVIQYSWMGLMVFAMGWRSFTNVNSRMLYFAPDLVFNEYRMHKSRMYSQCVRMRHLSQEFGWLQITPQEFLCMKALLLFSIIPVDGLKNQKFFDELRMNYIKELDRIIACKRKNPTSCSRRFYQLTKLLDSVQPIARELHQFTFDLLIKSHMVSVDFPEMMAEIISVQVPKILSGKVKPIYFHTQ

[5] = biological target: T1, Progesterone receptor; assay: Displacement of [3H]methyltrienolone from human progesterone receptor expressed in HEK293 cells; type: cell-based
How it was run: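 Competitive binding to recombinant full-length human receptors against tritium-labelled standards. Values are geometric means of at least duplicate determinations.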

| IC50 [1] [nM] | Ki [2] [nM] | inhibition [3] [%] | Ki [4] [nM] | Ki [5] [nM] | Structure (SMILES) |
| --- | --- | --- | --- | --- | --- |
| 7.28 | 977 | 97.4 | 490 | 1.45 | COc1cc(-c2cn(C(C)C)c3cc(NS(C)(=O)=O)ccc23)ccc1C#N |
| 3720 | 50.2 | 86.5 | 68.9 | 478 | COc1ccc(C(c2ccccc2)c2c[nH]c3ccccc23)cc1 (stereo not given) |
| 485 | > 4290 | 87.8 | > 4020 | 28 | Cn1cc(-c2ccc(C#N)cc2)c2ccc(NS(C)(=O)=O)cc21 |
| 765 | 6.39 | 91.7 | 220 | 454 | CC(c1ccc(F)cc1)(c1c[nH]c2c(NS(C)(=O)=O)cccc12)C1CC1 (stereo not given) |
| 9.92 | 780 | 96.2 | 2550 | 0.834 | CC[C@@H](C)n1cc(-c2ccc(C#N)cc2)c2ccc(NS(C)(=O)=O)cc21 |
| 2.29 | 523 | 94.9 | 648 | 0.214 | CC(C)n1cc(-c2ccc(C#N)c(F)c2)c2ccc(NS(C)(=O)=O)cc21 |
| 12.6 | 927 | 97 | 2590 | 4.23 | CCn1cc(-c2ccc(C#N)cc2)c2ccc(NS(C)(=O)=O)cc21 |
| 3.38 | 157 | 95.8 | 403 | 0.298 | Cc1cc(-c2cn(C(C)C)c3cc(NS(C)(=O)=O)ccc23)ccc1C#N |
| 6.81 | 1530 | 96.2 | > 3900 | 0.795 | CC(C)n1cc(-c2ccc(C#N)cc2)c2ccc(NS(C)(=O)=O)cc21 |
| 3.89 | 1860 | 96.8 | 1740 | 0.32 | CC[C@H](C)n1cc(-c2ccc(C#N)cc2)c2ccc(NS(C)(=O)=O)cc21 |
